# Bioassay records as filed in PubChem.
# This is a sample that favours compounds with a hit; in the whole collection about 3.1% have one here.
# KCNK9 block = blocks the human KCNK9 two-pore domain potassium channel. B-score at 10 µM. HEK293 KCNK9, FluxOR thallium flux fluorescence; hits give low values. Q9NPC2. actives 1.2% (n = 310,000). AID 488922;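 active means ratio B-score over 3 SD below the library mean, with starting fluorescence within 5 SD of its mean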;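 further: negative B-score means less thallium flux so channel inhibition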
# KCNK3 block = human KCNK3 channel inhibition, primary screen. B-score at 10 µM. actives 0.84% (n = 340,000). O14649. CHO-KCNK3 thallium flux, FluxOR fluorescence; hits give low values. AID 602410;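 active means B-score under library mean minus 4 SD, starting fluorescence ratio at most library mean plus 5 SD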;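 further: more negative B-score means stronger inhibition of thallium flux through KCNK3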
# KCNQ1 inh = human KCNQ1 channel inhibition; P51787; CHO-K1 KCNQ1, FluxOR thallium flux fluorescence; hits give high values; B-score at 10 µM; actives 1.3% (n = 310,000);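 active means compounds whose thallium flux B-score, printed positive for inhibition, exceeds three library SD while starting fluorescence stays within three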;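 further: channel opened by potassium depolarization with thallium stimulus after 20 min compound exposure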
# Target sequence (P51787 whole entry, looked up): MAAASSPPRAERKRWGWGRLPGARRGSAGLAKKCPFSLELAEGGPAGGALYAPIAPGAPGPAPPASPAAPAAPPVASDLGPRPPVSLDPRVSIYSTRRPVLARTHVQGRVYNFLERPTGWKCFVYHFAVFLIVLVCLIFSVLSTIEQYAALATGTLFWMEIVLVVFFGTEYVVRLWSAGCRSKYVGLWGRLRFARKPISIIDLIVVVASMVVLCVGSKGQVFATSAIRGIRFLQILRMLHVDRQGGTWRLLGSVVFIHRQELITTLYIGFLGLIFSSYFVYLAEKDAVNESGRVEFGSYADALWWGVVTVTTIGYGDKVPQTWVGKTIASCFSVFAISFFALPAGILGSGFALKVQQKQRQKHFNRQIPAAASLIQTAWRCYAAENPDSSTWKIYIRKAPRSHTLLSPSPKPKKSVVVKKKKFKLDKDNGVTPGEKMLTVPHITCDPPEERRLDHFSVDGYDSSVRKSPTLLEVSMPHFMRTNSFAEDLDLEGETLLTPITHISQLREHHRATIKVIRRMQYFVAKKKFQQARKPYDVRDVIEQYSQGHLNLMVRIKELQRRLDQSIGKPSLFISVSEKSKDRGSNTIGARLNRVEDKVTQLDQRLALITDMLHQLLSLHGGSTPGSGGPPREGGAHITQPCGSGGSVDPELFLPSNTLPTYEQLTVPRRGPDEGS
# hERG rescue = shields human hERG channel from block by proarrhythmic agents; Q12809; CHO-hERG, FluxOR thallium flux, dofetilide IC70 present; activation (rescue from dofetilide block), less the hit threshold, % at 10 µM; actives 0.51% (n = 310,000);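 active means activation above the mean of controls blocked by dofetilide plus 5 SD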;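 further: thallium influx through hERG after potassium depolarization seen as dye fluorescence rise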
# KCNQ1 act = human KCNQ1 channel potentiation or activation; B-score at 10 µM; CHO-K1 KCNQ1, thallium flux FluxOR fluorescence; hits give high values; AID 2648; actives 0.35% (n = 310,000); P51787;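 active means fluorescence ratio B-score, a plate-corrected score, at least three library SD, with initial intensity B-score within 5 SD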
#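 System: Stable KCNQ1 CHO-K1 line | Incubation: 90 min dye loading and 20 min compound exposure, both at room temperature | Measure: Ratio B score | Medium: Assay buffer for compound exposure, DMSO matched across wells | Compound dosing: Single-concentration screen | Probe or stimulus: K+/Tl+ depolarizing stimulus | Measured by: Kinetic FluxOR fluorescence, 10 s baseline plus 110 s post-stimulus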
# The depositor's hits bear a star; i = inactive; · = no result shown.
SMILES,KCNK9 block,KCNK3 block,KCNQ1 inh,hERG rescue,KCNQ1 act
O=C(N/N=C\c1ccc(Cl)cc1)c1sccc1-n1cccc1,i,i,i,-12,i
COc1ccccc1NCC(=O)n1nc(C)cc1C,i,i,i,6.7*,i
CN(CC(=O)NCc1ccccc1)Cc1ccc(Cl)cc1,i,i,i,-4,i
COc1ccc(-c2nc(CN3CCC(c4ccccc4)CC3)c(C)o2)cc1OC,i,i,i,-26,i
CC(C)C(c1nnnn1C(C)(C)C)N1CCC(Cc2ccccc2)CC1 (configuration not stated),-7.9*,i,i,-11,i
Cc1ccc(NC(=O)COC(=O)C2(c3ccc(Cl)cc3)CCCC2)cc1,i,i,i,0,i
O=C(NC(=S)NNC(=O)c1ccco1)c1ccc(Br)cc1,i,i,6*,-9,i
COc1ccc(-c2nc(NC(=O)c3c(C)noc3C)sc2C)cc1,·,i,·,·,·
O=c1cc(O)c2ccccc2n1Cc1ccccc1Cl,i,i,i,5.3*,i
COc1ccc(-c2ccc([C@H]3[C@@H]4C=CCC[C@@]4(C)C(=O)N3Cc3ccccc3)c(F)c2)cc1OC,i,i,i,-7,i
CC(=O)N1CCN(c2ccc(Oc3ccc([N+](=O)[O-])c(C(F)(F)F)c3)cc2)CC1,i,i,11*,-12,i
C/C(=N/NC(=O)c1cc2ccccc2cc1O)c1ccco1,i,i,i,25*,35*
Cc1ccc(CSCCNC(=O)CN2C(=O)c3ccccc3S2(=O)=O)cc1,i,i,i,4.9*,i
S=C(Nc1ccc(Oc2ccccc2)cc1)NC1CCCCCC1,i,i,i,-12,i
CCOc1ccc(Br)cc1CC(=O)O,i,i,i,-7,i
CCOc1ccc(Nc2cc(=O)[nH]c(=O)[nH]2)cc1,i,i,i,-10,i
CCCCCC(=O)OC(CN1CCCCCC1)CN1CCCC1=O (configuration not stated),i,i,10*,-5,i
CCOc1ccc(NC(=O)CN(c2ccc([N+](=O)[O-])cc2)S(=O)(=O)c2ccccc2)cc1,i,i,6*,-9,i
COCCN(CCOC)c1nc(S(=O)(=O)c2ccc(C)cc2)c(Cl)s1,-7.8*,i,i,-5,i
Cc1ccc(-c2nc(=S)c3c(n2Cc2ccco2)CC(C)(C)OC3)cc1,i,i,i,-8,12*
COc1ccc(-c2nn(-c3ccccc3)cc2C(=O)Nc2ccc(C(=O)O)cc2)cc1,i,i,i,-1,i
Oc1ccc(-c2c(C3=CCCCC3)sc3ccccc23)cc1,i,i,i,-7,i
Cc1ccccc1OCCNc1cc(N2CCCCC2)ccc1[N+](=O)[O-],-7*,i,i,-4,i
CCOc1ccc(C2C(C(=O)OC)=C(C)N=C3SCCC(=O)N32)cc1OCC (configuration not stated),i,-8.8*,i,-5,i
COc1ccc(C(CNC(=O)c2cccc(S(=O)(=O)Nc3ccc(F)cc3)c2)N2CCOCC2)cc1 (configuration not stated),·,i,·,·,·
SMILES,KCNK9 block,KCNK3 block,KCNQ1 inh,hERG rescue,KCNQ1 act
O=c1c2[nH]c3cccc(Cl)c3c2ncn1Cc1ccco1,i,i,i,-8,i
CCc1cc(C(=O)OC)c(NC(=O)CN2CCN(C(=O)C3CCCO3)CC2)s1 (configuration not stated),i,i,i,-5,i
COC(C[C@@H]1O[C@H]1C(=O)[C@@H](C)OCc1ccccc1)OC,i,i,i,0,i
COc1ccc(C2N=C(c3ccccc3)C(C)(C)N2O)cc1 (configuration not stated),i,i,i,5.9*,i
CCCOc1ccc(C(=O)NNC(=S)NC(=O)c2ccco2)cc1,i,i,i,18*,12*
O=C(Nc1ccc(Nc2ccncc2)cc1)c1ccc([N+](=O)[O-])cc1,i,i,i,-15,i
CC(OC(=O)c1ccc(F)cc1)C(=O)Nc1nc(-c2cccc([N+](=O)[O-])c2)cs1 (configuration not stated),-7.4*,i,i,-5,i
O=C(OCCN1CCN(c2ncc(C(F)(F)F)cc2Cl)CC1)c1ccc(Cl)cc1,i,i,i,-10,i
COC(=O)c1ccc(NC(=O)Nc2ccc(F)c(Cl)c2)cc1,i,i,6*,-8,i
CNC(=O)CC1C(=O)N(C)C(=S)N1NC(=O)c1ccc(Cl)cc1 (configuration not stated),i,i,i,2,i
Cc1cccc(C2C3=C(Nc4[nH]n(-c5ccccc5)c(=O)c42)c2ccccc2C3=O)c1 (configuration not stated),-7.5*,i,i,-23,i
CC(C)(C)NCC(=Cc1ccccc1)C(=O)c1ccccc1,·,i,·,·,·
O=C(COC(=O)c1ccccc1Nc1cccc(C(F)(F)F)c1)NCc1ccco1,i,-8.9*,i,-1,i
O=C(COC(=O)/C=C/c1cccc(Br)c1)NC1CCCCCC1,·,i,·,·,·
COc1ccc(NC(=O)c2cccc(S(=O)(=O)N3CCOCC3)c2)cn1,-6.9*,i,i,-4,i
C/C(=N\NC(=O)c1cc2ccccc2cc1O)c1ccc(C)o1,i,i,i,8.9*,26*
Cc1cc(/C=C2/SC(=S)N(c3cccc(C(F)(F)F)c3)C2=O)c(C)n1-c1cccnc1,i,i,6*,-4,i
N#Cc1nc(COc2ccc(Cl)cc2)oc1N1CCCCCC1,·,-8.7*,·,·,·
CN(C)c1ncc(C2=C(Cl)C(=O)C(N3CCCC3)=C(Cl)C2=O)s1,i,i,7*,-46,i
CCN1CCN(Cc2c(O)ccc3c(=O)c(-c4ccccc4OC)coc23)CC1,i,i,i,-7,i
CCn1cc(CN2CCc3c([nH]c4ccccc34)C2c2cccc(OC)c2)c(C)n1 (configuration not stated),i,i,i,-10,i
Cc1cc(C)nc(Sc2c(C)n[nH]c2C)n1,i,i,i,5.1*,i
N#Cc1ccsc1NC(=O)c1cccc(-n2cnnn2)c1,i,i,i,-6,i
NC(=NC(=O)c1cccc(C(F)(F)F)c1)c1ccc(C(F)(F)F)cn1,-7*,i,i,-10,i
Cc1ccc(S(=O)(=O)CC(=O)N2CCN(c3ccc(F)cc3)CC2)cc1,i,i,i,-13,i
CCCn1cc(CN2CCC(Oc3ccc(C(=O)N4CCCC4)cc3)CC2)c(C)n1,i,i,i,-7,i
c1ccc2cc(CSCc3nc4ccccc4[nH]3)ccc2c1,i,i,i,-6,i
O=C(NC(=S)NC1CCCc2ccccc21)c1ccco1 (configuration not stated),i,i,i,8.7*,16*
